Measurements published in ChEMBL document CHEMBL1955778, “Design and synthesis of novel 7-aminoquinazoline derivatives: antitumor and anticonvulsant activities” (Bioorg Med Chem Lett, 2012).

Columns and labels:
[1] = Therapeutic index, ratio of LD50 for mouse to ED50 for pentylenetetrazol-induced seizure in mouse; assay type: organism-based; details: in vivo, read-out: Ratio LD50/ED50
Method in brief: (§1)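 In mice, LD50 is the dose causing 50% mortality. ED50 is the dose protecting 50% of mice against pentylenetetrazole-induced seizures. Therapeutic index = LD50/ED50.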

Mus musculus [2] = test: Anticonvulsant activity in mouse assessed as protection against strychnine-induced seizure at 1.4 mmol/kg, ip administered 30 min prior to strychnine-challenge measured after 60 mins relative to control; assay type: functional
Mus musculus [3] = test: Anticonvulsant activity in ip dosed mouse assessed as protection against pentylenetetrazol-induced seizure administered 30 min prior to pentylenetetrazol-challenge measured after 60 mins; assay type: functional
Method in brief: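 Mice received several doses for quantification. ED50 taken as the dose protecting 50% of mice against pentylenetetrazol-induced seizures.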

Mus musculus [4] = test: Anticonvulsant activity in mouse assessed as protection against pentylenetetrazol-induced seizure at 1.4 mmol/kg, ip administered 30 min prior to pentylenetetrazol-challenge measured after 60 mins relative to control; assay type: functional
Mus musculus [5] = test: Anticonvulsant activity in mouse assessed as protection against maximal electroshock-induced seizure at 1.4 mmol/kg, ip administered 30 min prior to maximal electroshock-challenge measured after 60 mins relative to control; assay type: functional
Mus musculus [6] = test: Anticonvulsant activity in mouse assessed as protection against picrotoxin-induced seizure at 1.4 mmol/kg, ip administered 30 min prior to picrotoxin-challenge measured after 60 mins relative to control; assay type: functional
Mus musculus [7] = species: Mus musculus; test: Protective index, ratio of TD50 for mouse to ED50 for pentylenetetrazol-induced seizure in mouse; assay type: functional
Method in brief: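 Mice. Index is TD50/ED50. TD50 is the dose causing minimal neurological toxicity in 50% of mice in the Chimney test. ED50 is the dose protecting 50% of mice against pentylenetetrazole-induced seizures. Both are estimated from testing at several doses.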

[8] = Toxicity in ip dose mouse assessed as mortality; assay type: organism-based; details: in vivo; method in brief: as §1
[9] = Neurotoxicity in ip dosed mouse assessed as impaired motor coordination administered 30 mins prior to test by chimney test; assay type: toxicity, organism-based; details: in vivo
Method in brief: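 Mice, Chimney test. TD50 is the dose that produces minimal neurological toxicity (impaired motor coordination) in 50% of animals, estimated from testing at several doses.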

SMILES: Cc1ccccc1-n1c(C)nc2ccccc2c1=O [METHAQUALONE]
- selectivity ratio [1]: 1.4
- Activity (Mus musculus [2]): 0%
- ED50 (Mus musculus [3]): 1400 µmol/kg
- Activity (Mus musculus [4]): 100%
- Activity (Mus musculus [5]): 100%
- Activity (Mus musculus [6]): 50%
- Ratio TD50/ED50 (Mus musculus [7]): 1.14
- LD50 [8]: 2000 µmol/kg
- TD50 at 0.5 h [9]: 1600 µmol/kg
